The target of assay [1] is T1, Inosine-5'-monophosphate dehydrogenase 2 (Homo sapiens, UniProt P12268). As to the kind of experiment: Inhibition of human recombinant IMPDH2 expressed in Escherichia coli guaB assessed as NADH production at 5 uM by fluorescence assay.
The target in assay [2] is T2, Inosine-5'-monophosphate dehydrogenase (Cryptosporidium parvum, UniProt Q8T6T2).
T2 sequence (Q8T6T2 whole entry): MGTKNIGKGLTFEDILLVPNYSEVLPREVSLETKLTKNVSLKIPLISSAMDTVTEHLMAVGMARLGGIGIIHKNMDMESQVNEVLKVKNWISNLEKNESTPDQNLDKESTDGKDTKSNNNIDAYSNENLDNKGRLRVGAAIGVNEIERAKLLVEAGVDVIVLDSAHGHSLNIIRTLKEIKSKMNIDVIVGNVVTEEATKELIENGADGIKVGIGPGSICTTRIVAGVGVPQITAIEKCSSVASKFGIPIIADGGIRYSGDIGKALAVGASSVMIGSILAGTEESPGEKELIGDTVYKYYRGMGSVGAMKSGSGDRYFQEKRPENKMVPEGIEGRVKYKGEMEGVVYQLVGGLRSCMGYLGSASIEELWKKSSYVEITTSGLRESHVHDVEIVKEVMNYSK
As to the kind of experiment: Inhibition of Cryptosporidium parvum recombinant IMPDH expressed in Escherichia coli TX685 assessed as NADH production by fluorescence assay in presence of 0.05% fatty acid free bovine serum albumin. The method, boiled down: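 Same IMP→XMP fluorescence (NADH) assay, with 0.05% fatty acid free BSA added. Conditions: 10 nM enzyme, 5 min room-temperature pre-incubation with inhibitor, then 150 μM IMP and 300 μM NAD. IC50 from three independent experiments, mean ± SD.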

The target in assay [3] is T2, Inosine-5'-monophosphate dehydrogenase. As to the kind of experiment: Inhibition of Cryptosporidium parvum recombinant IMPDH expressed in Escherichia coli TX685 assessed as NADH production by fluorescence assay in absence of 0.05% fatty acid free bovine serum albumin. The method, boiled down:
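Enzyme (10 nM) pre-incubated with inhibitor 5 min at room temperature before adding substrates (150 μM IMP, 300 μM NAD). Inhibitor range 25 pM–5 μM. NADH read by fluorescence. Initial velocities averaged over quadruplicates. IC50 from vi/vo, mean ± SD of three independent determinations.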

In assay [4] the target is T3, Inosine-5'-monophosphate dehydrogenase (Cryptosporidium parvum) (UniProt Q8T6T2).
T3 sequence (whole entry): T2 sequence (Q8T6T2 whole entry)
As to the kind of experiment: Ratio of campaign IC50 to compound IC50 for Cryptosporidium parvum recombinant IMPDH expressed in Escherichia coli TX685 in absence of 0.05% fatty acid free bovine serum albumin.

Assay [5] deals with T1, Inosine-5'-monophosphate dehydrogenase 2. As to the kind of experiment: Inhibition of human recombinant IMPDH2 expressed in Escherichia coli guaB assessed as NADH production by fluorescence assay.
In assay [6] the target is T2, Inosine-5'-monophosphate dehydrogenase. As to the kind of experiment: Inhibition of Cryptosporidium parvum recombinant IMPDH expressed in Escherichia coli guaB assessed as NADH production by fluorescence assay. Put shortly: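 E. coli-expressed CpIMPDH at 10 nM, preincubated with inhibitor (25 pM - 5 μM) for 5 min at room temperature before adding 150 μM IMP and 300 μM NAD. NADH read by fluorescence from initial velocities, in quadruplicate. IC50 ± SD from three independent runs, some also with 0.05% fatty-acid-free BSA.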

Consider 25 compounds from ChEMBL document CHEMBL1158492, “Triazole inhibitors of Cryptosporidium parvum inosine 5'-monophosphate dehydrogenase” (J Med Chem, 2009).

With `CC(Oc1cccc2ccccc12)c1cn(-c2ccc(Cl)cc2)nn1` (configuration not stated), the inhibition in assay [1] was less than 10%. Moreover, the IC50 in assay [2] was determined as 780 nM; in assay [3], 130 nM.
Taken in the same sequence, the figures for `CC(Oc1ccc(Cl)c2ccccc12)c1cn(-c2ccc(Cl)cc2)nn1` (configuration not stated) were less than 10%, 3900 nM and 87 nM.
With `CC(Oc1cccc2ccccc12)c1cn(-c2ccccc2Cl)nn1` (configuration not stated), the inhibition in assay [1] is less than 10%. The IC50 in assay [3] is more than 5000 nM.
With `C[C@@H](Oc1cc[n+]([O-])c2ccccc12)c1cn(-c2ccc(Cl)cc2)nn1`, in assay [1], the inhibition was less than 10%. For the same compound, the IC50 in assay [2] was 50 nM; in assay [3], 13 nM.
Consider `CC(Oc1ccnc2ccccc12)c1cn(-c2ccc(Cl)c(Cl)c2)nn1` (configuration not stated), for which, in assay [1], the inhibition is less than 10%. Also, the IC50 was determined as 700 nM in assay [2] and 20 nM in assay [3].
In the same order, the values of `CC(Oc1cccc2c1ccc[n+]2[O-])c1cn(-c2ccc(Cl)cc2)nn1` (configuration not stated) are less than 10%, 59 nM and 44 nM.
In the same order, the values of `CC(Oc1ccnc2ccccc12)c1cn(-c2ccc(C#N)c(Cl)c2)nn1` (configuration not stated) are less than 10%, 1400 nM and 40 nM.
In the same order, the values of `C[C@@H](Oc1cccc2ncccc12)c1cn(-c2ccc(Cl)cc2)nn1` are less than 10%, 30 nM and 9 nM.
Regarding `CC(Oc1ccnc2ccccc12)c1cn(-c2ccc(C#N)cc2)nn1` (configuration not stated), in assay [1], the inhibition was less than 10%. In addition, the IC50 was 340 nM in assay [2] and 140 nM in assay [3].
Turning to `CC(Oc1cccc2ccccc12)C(=O)Nc1ccc(Cl)cc1` (configuration not stated), the inhibition in assay [1] was less than 10%. For the same compound, the Ratio IC50 in assay [4] is 3. The IC50 in assay [2] came out at 1640 nM; in assay [3] it was 1060 nM.
Consider `C[C@@H](Oc1ccnc2ccccc12)c1cn(-c2ccc(C#N)c(Cl)c2)nn1`, for which the inhibition in assay [1] was less than 10%. Further, the IC50 in assay [2] amounted to 1100 nM; in assay [3] it was 31 nM.
In the same order, the values of `CC(Oc1cc[n+]([O-])c2ccccc12)c1cn(-c2ccc(Cl)cc2)nn1` (configuration not stated) are less than 10%, 50 nM and 29 nM.
In the case of `C[C@@H](Oc1ccnc2ccccc12)c1cn(-c2ccc(Cl)c(Cl)c2)nn1`, the inhibition in assay [1] is less than 10%. Moreover, the concentration for half-maximal inhibition (IC50) came to 650 nM in assay [2] and 9 nM in assay [3].
In the same order, the values of `CC(Oc1ccnc2ccccc12)C(=O)Nc1ccc(Cl)cc1` (configuration not stated) are less than 10%, 860 nM and 660 nM.
Taken in the same sequence, the figures for `CC(C)C(Oc1cccc2ccccc12)C(=O)Nc1ccc(Cl)cc1` (configuration not stated) were less than 10%, 830 nM and 710 nM.
With `O=C(Nc1ccc(Cl)cc1)C(Oc1cccc2ccccc12)c1ccccc1` (configuration not stated), in assay [1], the inhibition is less than 10%. The IC50 in assay [3] was more than 5000 nM.
`C[C@@H](Oc1cccc2c1ccc[n+]2[O-])c1cn(-c2ccc(Cl)cc2)nn1`: the inhibition in assay [1] is less than 10%. The IC50 came to 52 nM in assay [2] and 24 nM in assay [3].
Taken in the same sequence, the figures for `Clc1ccc(-n2cc(COc3ccnc4ccccc34)nn2)cc1` were less than 10%, 480 nM and 440 nM.
For `O=C(Nc1ccc(Cl)cc1)C(Oc1cccc2ccccc12)C1CC1` (configuration not stated), the inhibition in assay [1] was less than 10%. Also, the IC50 in assay [3] is more than 5000 nM.
With `CC(Oc1ccnc2ccccc12)c1cn(-c2ccc(Cl)cc2)nn1` (configuration not stated), in assay [1], the inhibition was less than 10%. Further, the IC50 amounted to 230 nM in assay [2] and 24 nM in assay [3].
On to `CC(Oc1cc[n+]([O-])c2ccccc12)c1cn(-c2ccc(Cl)c(Cl)c2)nn1` (configuration not stated), for which, in assay [1], the inhibition was less than 10%. Further, the concentration for half-maximal inhibition (IC50) came to 42 nM in assay [2] and 18 nM in assay [3].
In the same order, the values of `C[C@H](Oc1ccnc2ccccc12)c1cn(-c2ccc(C#N)c(Cl)c2)nn1` are less than 10%, 2300 nM and 600 nM.
With `CC(C)C(Oc1cccc2ccccc12)c1cn(-c2ccc(Cl)cc2)nn1` (configuration not stated), the inhibition in assay [1] is less than 10%. In addition, the IC50 in assay [3] is more than 5000 nM.
Consider `C[C@H](Oc1ccnc2ccccc12)c1cn(-c2ccc(Cl)c(Cl)c2)nn1`, for which the inhibition in assay [1] is less than 10%. Further, the 50% inhibitory concentration (IC50) was 880 nM in assay [2] and 130 nM in assay [3].
Turning to `CC(Oc1ccccc1)C(=O)Nc1ccc(Cl)cc1` (configuration not stated), the concentration for half-maximal inhibition (IC50) in assay [5] was more than 50000 nM; in assay [3] it was 3300 nM. Moreover, the EC50 in assay [6] turned out to be 3300 nM.

As a reminder, the inhibition is how much of the control response was suppressed. Usually IC50 stands for the point on the concentration scale where inhibition reaches its midpoint. A word on the EC50: it is the concentration at which the effect is half-maximal.
